Measurements from PubChem BioAssay AID463079 (The Scripps Research Institute Molecular Screening Center, 2010).
Among all 330,000 compounds or so, about 2,000 (0.61%) were called active. Shown is part of a subset that was picked to be rich in actives. Values without a mark were called inactive.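 The calls were made as follows: active = inhibition above that plate's mean sample inhibition plus 3 SD (cut at about 26% in these data); inactive = the rest.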

Experiment: ATP-evoked calcium signal inhibitors, parental CHO, primary screen, counter-screen for OX1R antagonist project, cell-based, fluorescence, Fluo-8 calcium dye (AID 463079);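 also: 0% = ATP-challenged DMSO wells and 100% = DMSO wells without ATP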
Conditions: parental CHO-K1, ATP-induced calcium, Fluo-8 fluorescence; at 5.6 µM; active compounds read high
Method in brief: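 Material – parental CHO cells · Reagent – ATP stimulus · Compound – single nominal dose of 5.6 µM per compound · Detection – Fluo-8 fluorescence · Read-out basis – percent inhibition of calcium signal · Controls – ATP-challenged DMSO wells low, unchallenged DMSO wells high · Repeats – no replicates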

| Compound | inhibition |
| --- | --- |
| CCOC(=O)c1c(C)c(C(=O)N2CCC3(CC2)OCCO3)c(C)n1CC | -3.29% |
| Cc1cccc(OP(=O)(Oc2cccc(C)c2)OC(c2ccccc2)C(F)(F)F)c1 (stereo not given) | 43% (active) |
| ClC(Cl)(Cl)c1ccccc1 | 2.74% |
| c1ccc(CC2CCCCN2)cc1 (stereo not given) | -2.34% |
| CCN(CC)C(=O)c1ccc(NC(=O)c2cc(-n3cnnc3)ccc2Cl)cc1 | -4.65% |
| CC1=C(C(=O)Nc2ccccc2)S(=O)(=O)CCO1 | -5.31% |
| Nc1ccc([N+](=O)[O-])cc1 | -2.28% |
| O=C1NC(=O)C(CCc2ccccn2)(Cc2cccc(Cl)c2Cl)C(=O)N1c1ccc(Br)cc1 (stereo not given) | -47.9% |
| CCCCCCCCCCCCn1ccc(=N)cc1 | 40% (active) |
| COC(=O)N(c1ccc(OC)cc1)P1(=S)OCCC(C)O1 (stereo not given) | -5.5% |
| CN1CCC(N(C)Cc2cccnc2)CC1 | -10.6% |
| CN(C)S(=O)(=O)c1cc(C(=O)N2CCC(C(=O)O)(c3ccccc3)CC2)ccc1Cl | -3.89% |
| O=C1C2(Cl)C3(Cl)C4(Cl)C(Cl)(Cl)C5(Cl)C3(Cl)C1(Cl)C5(Cl)C24Cl (stereo not given) | 48.6% (active) |
| CCN(CC)P(=O)(Oc1cccc(C)c1)N(CC)CC | -16.2% |
| O=C(CSC1c2ccccc2-c2ccccc21)N/N=C/c1ccccc1 | -10.8% |
